Measured values reported in ChEMBL document CHEMBL4842366, “Design, synthesis and structure-activity relationship studies of 4-indole-2-arylaminopyrimidine derivatives as anti-inflammatory agents for acute lung injury” (Eur J Med Chem, 2021).
The source made the active and inactive calls. The calls are words filed in the database; no cut-off is given here.

What was measured:
[1] = Antiinflammatory activity in human HBE cells assessed as inhibition of LPS-induced IL-8 production at 5 uM pretreated with compound for 30 mins followed by LPS stimulation and measured after 24 hrs by ELISA relative to control; assay type: functional; conditions: 24.5 h, time 1470 min
Method in brief: (§1)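 HBE cells were grown in RPMI-1640 with 10% FBS at 37 °C and 5% CO2. Cells were pretreated for 30 min with compound or indomethacin at 5 μM, then stimulated with LPS (100 μg/mL) for 24 h. IL-6 or IL-8 in the medium was measured by ELISA and normalized to total cell protein determined by BCA assay.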

[2] = Antiinflammatory activity in human HBE cells assessed as inhibition of LPS-induced IL-6 production at 5 uM pretreated with compound for 30 mins followed by LPS stimulation and measured after 24 hrs by ELISA relative to control; assay type: functional; conditions: 24.5 h, time 1470 min; method in brief: as §1
[3] = Cytotoxicity against human HBE cells assessed as cell survival rate at 10 uM by MTT assay relative to control; assay type: cell-based; conditions: read-out: Survival
Method in brief: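 HBE cells in RPMI-1640 with 10% FBS at 37 °C, 5% CO2, seeded at 1 × 10^4 cells per well. Compounds tested at 10 μM. After treatment, MTT (5 mg/mL) for 4 h at 37 °C in the dark, formazan dissolved in DMSO, absorbance read at 490 nm. Data as mean ± SEM.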

[4] = Cytotoxicity against human HBE cells assessed as reduction in cell survival at 10 uM by MTT assay; assay type: cell-based
Method in brief: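 HBE cells were seeded at 1 × 10^4 per well in RPMI-1640 with 10% FBS and exposed to compound at 10 μM. Viability was then read by MTT: MTT solution (5 mg/mL) for 4 h at 37 °C in the dark, formazan dissolved in DMSO, and absorbance read at 490 nm.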

HBE [5] = test: Antiinflammatory activity in human HBE cells assessed as inhibition of LPS-induced IL-6 production at 5 uM pretreated with compound for 30 mins followed by LPS stimulation and measured after 24 hrs by ELISA; assay type: functional, cell-based; conditions: time 1470.0 min; method in brief: as §1
HBE [6] = test: Antiinflammatory activity in human HBE cells assessed as inhibition of LPS-induced IL-8 production at 5 uM pretreated with compound for 30 mins followed by LPS stimulation and measured after 24 hrs by ELISA; assay type: functional, cell-based; conditions: time 1470.0 min; method in brief: as §1
[7] = biological target: T1, Epidermal growth factor receptor (Homo sapiens, UniProt P00533); test: Inhibition of EGFR phosphorylation in human HBE cells incubated for 24 hrs by western blot analysis; assay type: cell-based
Method in brief: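 HBE cells were treated with drug for 24 h, washed with cold PBS and lysed on ice for 30 min in buffer with protease and phosphatase inhibitors, then centrifuged at 12000 r/min, 4 °C, for 30 min. Protein was quantified by BCA and separated by SDS-PAGE. Blots were probed overnight at 4 °C with p-EGFR/EGFR antibodies, then secondary antibody (1:2000, 2 h), and detected by chemiluminescence.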

Mus musculus [8] = test: In vivo inhibition of MAPK phosphorylation in LPS-induced acute lung injury C57BL/6 mouse model assessed as inhibition of ERK phosphorylation in lungs at 20 mg/kg, ip administered for 3 days and on day 4 treated 1 hr before LPS stimulation and measured after 18 hrs by western blot analysis; assay type: functional, organism-based; conditions: time 4.0 day
Mus musculus [9] = test: Antiinflammatory activity against LPS-induced acute lung injury C57BL/6 mouse model assessed as reduction in TNF-alpha mRNA expression in lungs at 20 mg/kg, ip administered for 3 days and on day 4 treated 1 hr before LPS stimulation and measured after 18 hrs by SYBR green dye based RT-qPCR analysis; assay type: functional, organism-based; conditions: time 4.0 day
Method in brief: (§2)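 Same LPS lung-injury protocol: n = 6 male C57BL/6 mice per group, 3 days of i.p. saline or compound, then intratracheal LPS (5 mg/kg) 1 h after the day-4 dose, and sacrifice at 18 h. Lung RNA was extracted with TRIZOL for real-time quantitative PCR, with mouse GAPDH primers alongside the target primers. Data are mean ± SEM; Student's t-test.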

Mus musculus [10] = test: Antiinflammatory activity against LPS-induced acute lung injury C57BL/6 mouse model assessed as reduction in inflammatory cell infiltration in lungs at 20 mg/kg, ip administered for 3 days and on day 4 treated 1 hr before LPS stimulation and measured after 18 hrs by H and E staining based microscopic analysis; assay type: functional, organism-based; conditions: time 4.0 day
Method in brief: (§3)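 Male C57BL/6 mice (20–25 g, SPF) in groups of n = 6 were given 0.9% saline or compound i.p. for 3 days. On day 4, LPS (5 mg/kg) was instilled intratracheally 1 h after dosing, and mice were killed 18 h later. Lungs were fixed in 4% paraformaldehyde, paraffin-embedded, cut at 5 μm, H&E-stained and photographed for pathology.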

Mus musculus [11] = test: Antiinflammatory activity against LPS-induced acute lung injury C57BL/6 mouse model assessed as reduction in iNOS mRNA expression in lungs at 10 to 20 mg/kg, ip administered for 3 days and on day 4 treated 1 hr before LPS stimulation and measured after 18 hrs by SYBR green dye based RT-qPCR analysis; assay type: functional, organism-based; conditions: dose 10-20 mg/kg, time 4.0 day; method in brief: as §2
Mus musculus [12] = test: In vivo inhibition of MAPK phosphorylation in LPS-induced acute lung injury C57BL/6 mouse model assessed as inhibition of p38 phosphorylation in lungs at 20 mg/kg, ip administered for 3 days and on day 4 treated 1 hr before LPS stimulation and measured after 18 hrs by western blot analysis; assay type: functional, organism-based; conditions: time 4.0 day
Mus musculus [13] = test: Antiinflammatory activity against LPS-induced acute lung injury C57BL/6 mouse model assessed as improved alveolar structure in lungs at 20 mg/kg, ip administered for 3 days and on day 4 treated 1 hr before LPS stimulation and measured after 18 hrs by H and E staining based microscopic analysis; assay type: functional, organism-based; conditions: time 4.0 day; method in brief: as §3
Mus musculus [14] = test: Antiinflammatory activity against LPS-induced acute lung injury C57BL/6 mouse model assessed as reduction in edema of lung tissue at 20 mg/kg, ip administered for 3 days and on day 4 treated 1 hr before LPS stimulation and measured after 18 hrs by H and E staining based microscopic analysis; assay type: functional, organism-based; conditions: time 4.0 day; method in brief: as §3
Mus musculus [15] = test: Antiinflammatory activity against LPS-induced acute lung injury C57BL/6 mouse model assessed as reduction in lung edema by measuring reduction in lung wet/dry ratio at 10 to 20 mg/kg, ip administered for 3 days and on day 4 treated 1 hr before LPS stimulation and measured after 18 hrs; assay type: functional, organism-based; conditions: dose 10-20 mg/kg, time 4.0 day
Method in brief: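 Mice (male C57BL/6, n = 6/group) received i.p. saline or compound for 3 days, then intratracheal LPS 5 mg/kg 1 h after the day-4 dose, and were killed 18 h later. Lungs were weighed wet, dried at 60 °C for 48 h to constant weight, and the wet/dry ratio was calculated. Data are mean ± SEM; t-test.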

Mus musculus [16] = test: Antiinflammatory activity against LPS-induced acute lung injury C57BL/6 mouse model assessed as reduction in total cell count in BALF at 10 to 20 mg/kg, ip administered for 3 days and on day 4 treated 1 hr before LPS stimulation and measured after 18 hrs; assay type: functional, organism-based; conditions: dose 10-20 mg/kg, time 4.0 day
Method in brief: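 BALF was collected 18 h after intratracheal LPS (5 mg/kg) in male C57BL/6 mice (n = 6/group) given i.p. saline or compound for 3 days, with LPS 1 h after the day-4 dose. Lavage was done with 3 × 1 mL cold PBS and centrifuged at 800 g, 4 °C, for 10 min. The pellet was washed and resuspended in 10 mL PBS, and total cells were counted.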

Mus musculus [17] = test: Antiinflammatory activity against LPS-induced acute lung injury C57BL/6 mouse model assessed as reduction in IL-6 mRNA expression in lungs at 20 mg/kg, ip administered for 3 days and on day 4 treated 1 hr before LPS stimulation and measured after 18 hrs by SYBR green dye based RT-qPCR analysis; assay type: functional, organism-based; conditions: time 4.0 day; method in brief: as §2
Mus musculus [18] = test: Antiinflammatory activity against LPS-induced acute lung injury C57BL/6 mouse model assessed as reduction in IL-1beta mRNA expression in lungs at 20 mg/kg, ip administered for 3 days and on day 4 treated 1 hr before LPS stimulation and measured after 18 hrs by SYBR green dye based RT-qPCR analysis; assay type: functional, organism-based; conditions: time 4.0 day; method in brief: as §2
Mus musculus [19] = test: Antiinflammatory activity against LPS-induced acute lung injury C57BL/6 mouse model assessed as reduction in protein content in BALF at 10 to 20 mg/kg, ip administered for 3 days and on day 4 treated 1 hr before LPS stimulation and measured after 18 hrs by BCA assay; assay type: functional, organism-based; conditions: dose 10-20 mg/kg, time 4.0 day
Method in brief: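 In male C57BL/6 mice (n = 6/group; i.p. dosing for 3 days; intratracheal LPS 5 mg/kg 1 h after the day-4 dose; killed at 18 h), lungs were lavaged three times with 1 mL cold PBS. BALF was spun at 800 g, 4 °C, for 10 min, and supernatant protein was measured by BCA assay.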

Peritoneal macrophage = test: Inhibition of LPS-induced NO production in mouse peritoneal macrophages measured after 24 hrs by Griess assay; assay type: functional, cell-based
[20] = biological target: T1, Epidermal growth factor receptor; test: Inhibition of human EGFR using poly(Glu:Tyr)(4:1) as substrate in presence of [gamma33P]ATP by radiometric HotSpot assay

T1 sequence (P00533 whole entry): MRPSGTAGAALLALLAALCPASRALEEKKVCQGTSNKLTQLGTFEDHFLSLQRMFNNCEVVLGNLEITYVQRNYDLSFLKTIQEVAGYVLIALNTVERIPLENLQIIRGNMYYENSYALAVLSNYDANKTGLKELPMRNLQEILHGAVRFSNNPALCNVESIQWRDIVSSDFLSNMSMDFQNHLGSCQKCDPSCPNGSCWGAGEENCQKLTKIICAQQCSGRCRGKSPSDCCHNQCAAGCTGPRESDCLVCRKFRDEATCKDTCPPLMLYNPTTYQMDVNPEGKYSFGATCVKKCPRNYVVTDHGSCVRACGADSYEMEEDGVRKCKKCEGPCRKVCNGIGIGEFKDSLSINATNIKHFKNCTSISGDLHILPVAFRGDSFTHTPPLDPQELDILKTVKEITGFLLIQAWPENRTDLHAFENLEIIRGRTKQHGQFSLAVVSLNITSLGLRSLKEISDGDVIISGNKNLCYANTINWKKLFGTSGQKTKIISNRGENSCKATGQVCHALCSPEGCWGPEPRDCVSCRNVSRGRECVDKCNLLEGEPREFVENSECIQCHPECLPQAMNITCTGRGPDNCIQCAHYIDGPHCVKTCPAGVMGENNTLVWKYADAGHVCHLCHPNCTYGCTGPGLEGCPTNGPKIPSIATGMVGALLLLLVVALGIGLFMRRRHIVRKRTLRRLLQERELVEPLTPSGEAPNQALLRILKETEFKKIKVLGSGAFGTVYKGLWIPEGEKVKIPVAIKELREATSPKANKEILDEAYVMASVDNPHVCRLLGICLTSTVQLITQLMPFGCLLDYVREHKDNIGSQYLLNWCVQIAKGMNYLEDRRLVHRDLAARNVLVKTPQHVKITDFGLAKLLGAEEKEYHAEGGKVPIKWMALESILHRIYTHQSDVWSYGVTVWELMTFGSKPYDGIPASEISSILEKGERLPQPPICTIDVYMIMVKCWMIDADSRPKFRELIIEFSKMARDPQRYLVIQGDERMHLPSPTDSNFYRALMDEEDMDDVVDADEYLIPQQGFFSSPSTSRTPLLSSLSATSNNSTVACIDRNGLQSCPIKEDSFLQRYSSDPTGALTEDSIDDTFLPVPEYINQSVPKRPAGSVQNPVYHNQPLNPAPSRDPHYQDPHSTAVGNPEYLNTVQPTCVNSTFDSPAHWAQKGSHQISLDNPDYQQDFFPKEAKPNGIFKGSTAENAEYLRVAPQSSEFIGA

COc1cc(N2CCN(C)CC2)c(N)cc1Nc1nccc(-c2cn(C)c3ccccc23)n1
inhibition at 5 µM [1]: 65% | inhibition at 5 µM [2]: 62% | viability at 10 µM [3]: < 70%

COc1cc(N(C)CCN(C)C)c(NC(=O)CCCN=[N+]=[N-])cc1Nc1nccc(-c2cn(C)c3ccccc23)n1
Activity [4]: Non-Toxic | inhibition at 5 µM [1]: 88% | Activity (HBE [5]): Active

COc1cc(N2CCCCC2)c(N)cc1Nc1nccc(-c2cn(C)c3ccccc23)n1.Cl
Activity [4]: Non-Toxic | Activity (HBE [6]): Active | Activity (HBE [5]): Active

CCCCN(CCCC)c1cc(OC)c(Nc2nccc(-c3cn(C)c4ccccc34)n2)cc1N.Cl
Activity [4]: Non-Toxic | Activity (HBE [6]): Active | Activity (HBE [5]): Active

COc1cc(N2CCCC2)c(N)cc1Nc1nccc(-c2cn(C)c3ccccc23)n1.Cl
Activity [4]: Non-Toxic | inhibition at 5 µM [1]: 65% | inhibition [7]: Active | inhibition at 5 µM [2]: 62%

COc1cc(N(C)CCN(C)C)c(NC(=O)CN=[N+]=[N-])cc1Nc1nccc(-c2cn(C)c3ccccc23)n1
Activity [4]: Non-Toxic | Activity (HBE [6]): Active | Activity (HBE [5]): Active

COc1cc(N2CCOCC2)c(N)cc1Nc1nccc(-c2cn(C)c3ccccc23)n1.Cl
Activity [4]: Non-Toxic | Activity (HBE [6]): Active | Activity (HBE [5]): Active

COc1cc(N(C)CCN(C)C)c([N+](=O)[O-])cc1Nc1nccc(-c2cn(C)c3ccccc23)n1
Activity (HBE [6]): Active | viability at 10 µM [3]: < 70% | Activity (HBE [5]): Active

CCN(CC)c1cc(OC)c(Nc2nccc(-c3cn(C)c4ccccc34)n2)cc1N.Cl
Activity [4]: Non-Toxic | Activity (HBE [6]): Active | Activity (HBE [5]): Active

COc1ccc2c(c1)c(CC(=O)O)c(C)n2C(=O)c1ccc(Cl)cc1 [INDOMETHACIN]
Activity [4]: Non-Toxic | Activity (HBE [6]): Active | Activity (HBE [5]): Active

COc1cc(N(C)CCN(C)C)c(N)cc1Nc1nccc(-c2cn(C)c3ccccc23)n1.Cl
inhibition (Mus musculus [8]): Active | Activity (Mus musculus [9]): Active | Activity (Mus musculus [10]): Active | Activity [4]: Non-Toxic | Activity (Mus musculus [11]): Active | inhibition (Mus musculus [12]): Active | inhibition at 5 µM [1]: 72% | Activity (Mus musculus [13]): Active | Activity (Mus musculus [14]): Active | Activity (Mus musculus [15]): Active | inhibition [7]: Active | Activity (Mus musculus [16]): Active | Activity (Mus musculus [17]): Active | inhibition at 5 µM [2]: 62% | Activity (Mus musculus [18]): Active | Activity (Mus musculus [19]): Active

O=C(Nc1cncnc1Oc1cccc(C(F)(F)F)c1)c1ccc(F)cc1
IC50 (Peritoneal macrophage): 20.8 µM | IC50 [20]: 2.98 µM

COc1cc(F)c(N)cc1Nc1nccc(-c2cn(C)c3ccccc23)n1
Activity [4]: Non-Toxic | inhibition at 5 µM [1]: 49% | inhibition [7]: Active | inhibition at 5 µM [2]: 63%

COc1cc(N2CCCCCC2)c(N)cc1Nc1nccc(-c2cn(C)c3ccccc23)n1.Cl
Activity [4]: Non-Toxic | Activity (HBE [6]): Active | Activity (HBE [5]): Active
